The source made the active and inactive calls. No cut-off for these calls is given here.
Key:
[1] = molecular target: T1, DNA (cytosine-5)-methyltransferase 1 (Homo sapiens, UniProt P26358); experiment: Inhibition of human recombinant DNMT1 expressed in Sf9 cells assessed as incorporation of [3H]S-adenosyl methionine into hemimethylated oligonucleotide substrate after 3 hrs by scintillation counting
[2] = molecular target: T1, DNA (cytosine-5)-methyltransferase 1; experiment: Inhibition of human recombinant DNMT1 expressed in Sf9 cells assessed as remaining activity at 2 mM after 3 hrs by scintillation counting in presence of [3H]S-adenosyl methionine
Procedure, shortened: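 Single-point screen at 2 mM (compounds in DMSO, DMSO control) against 500 nM Sf9-expressed human DNMT1, hemimethylated oligo 0.4 μM, 0.7 μM [3H]AdoMet, pH 7.5 Tris buffer, 37 °C for 3 h; filter-bound tritium counted. Relative enzyme activity (% of control) as mean of three measurements with SD; inhibition >20% scored positive.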

[3] = molecular target: T1, DNA (cytosine-5)-methyltransferase 1; experiment: Selectivity ratio of IC50 for procaine to compound for human recombinant DNMT1 expressed in Sf9 cells assessed as incorporation of [3H]S-adenosyl methionine into hemimethylated oligonucleotide substrate after 3 hrs by scintillation counting
[4] = molecular target: T1, DNA (cytosine-5)-methyltransferase 1; experiment: Competitive inhibition of human recombinant DNMT1 expressed in Sf9 cells using [3H]S-adenosyl methionine as substrate at 150 uM after 1 hr by scintillation counting
Procedure, shortened: (§1)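 Mode-of-inhibition assay: standard DNMT1 filter assay (500 nM enzyme) modified with inhibitor fixed at 150 μM and 1 h at 37 °C; either [3H]SAM or the oligo substrate concentration increased while the other held. Activity with inhibitor under standard conditions set as 100% inhibition; curves interpreted by the Lai and Wu model.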

[5] = molecular target: T1, DNA (cytosine-5)-methyltransferase 1; experiment: Non-competitive inhibition of human recombinant DNMT1 expressed in Sf9 cells using oligonucleotide as substrate after 1 hr by scintillation counting; procedure, shortened: as §1
HCT-116 [6] = experiment: Antiproliferative activity against human HCT116 cells after 72 hrs by trypan blue staining; type: functional; details: HCT-116, 72 h
Procedure, shortened: (§2)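 HCT116 colon carcinoma cells incubated 72 h with test compound at 300, 500 and 750 μM, azacytidine 1 μM as positive control, DMSO alone as control.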

HCT-116 [7] = experiment: Antiproliferative activity against human HCT116 cells assessed as growth inhibition by measuring doubling time after 72 hrs by trypan blue staining; type: functional, cell-based; procedure, shortened: as §2
HCT-116 [8] = experiment: Antiproliferative activity against human HCT116 cells assessed as growth inhibition by measuring proliferation rate after 72 hrs by trypan blue staining; type: functional, cell-based; procedure, shortened: as §2

T1 sequence (P26358 whole entry): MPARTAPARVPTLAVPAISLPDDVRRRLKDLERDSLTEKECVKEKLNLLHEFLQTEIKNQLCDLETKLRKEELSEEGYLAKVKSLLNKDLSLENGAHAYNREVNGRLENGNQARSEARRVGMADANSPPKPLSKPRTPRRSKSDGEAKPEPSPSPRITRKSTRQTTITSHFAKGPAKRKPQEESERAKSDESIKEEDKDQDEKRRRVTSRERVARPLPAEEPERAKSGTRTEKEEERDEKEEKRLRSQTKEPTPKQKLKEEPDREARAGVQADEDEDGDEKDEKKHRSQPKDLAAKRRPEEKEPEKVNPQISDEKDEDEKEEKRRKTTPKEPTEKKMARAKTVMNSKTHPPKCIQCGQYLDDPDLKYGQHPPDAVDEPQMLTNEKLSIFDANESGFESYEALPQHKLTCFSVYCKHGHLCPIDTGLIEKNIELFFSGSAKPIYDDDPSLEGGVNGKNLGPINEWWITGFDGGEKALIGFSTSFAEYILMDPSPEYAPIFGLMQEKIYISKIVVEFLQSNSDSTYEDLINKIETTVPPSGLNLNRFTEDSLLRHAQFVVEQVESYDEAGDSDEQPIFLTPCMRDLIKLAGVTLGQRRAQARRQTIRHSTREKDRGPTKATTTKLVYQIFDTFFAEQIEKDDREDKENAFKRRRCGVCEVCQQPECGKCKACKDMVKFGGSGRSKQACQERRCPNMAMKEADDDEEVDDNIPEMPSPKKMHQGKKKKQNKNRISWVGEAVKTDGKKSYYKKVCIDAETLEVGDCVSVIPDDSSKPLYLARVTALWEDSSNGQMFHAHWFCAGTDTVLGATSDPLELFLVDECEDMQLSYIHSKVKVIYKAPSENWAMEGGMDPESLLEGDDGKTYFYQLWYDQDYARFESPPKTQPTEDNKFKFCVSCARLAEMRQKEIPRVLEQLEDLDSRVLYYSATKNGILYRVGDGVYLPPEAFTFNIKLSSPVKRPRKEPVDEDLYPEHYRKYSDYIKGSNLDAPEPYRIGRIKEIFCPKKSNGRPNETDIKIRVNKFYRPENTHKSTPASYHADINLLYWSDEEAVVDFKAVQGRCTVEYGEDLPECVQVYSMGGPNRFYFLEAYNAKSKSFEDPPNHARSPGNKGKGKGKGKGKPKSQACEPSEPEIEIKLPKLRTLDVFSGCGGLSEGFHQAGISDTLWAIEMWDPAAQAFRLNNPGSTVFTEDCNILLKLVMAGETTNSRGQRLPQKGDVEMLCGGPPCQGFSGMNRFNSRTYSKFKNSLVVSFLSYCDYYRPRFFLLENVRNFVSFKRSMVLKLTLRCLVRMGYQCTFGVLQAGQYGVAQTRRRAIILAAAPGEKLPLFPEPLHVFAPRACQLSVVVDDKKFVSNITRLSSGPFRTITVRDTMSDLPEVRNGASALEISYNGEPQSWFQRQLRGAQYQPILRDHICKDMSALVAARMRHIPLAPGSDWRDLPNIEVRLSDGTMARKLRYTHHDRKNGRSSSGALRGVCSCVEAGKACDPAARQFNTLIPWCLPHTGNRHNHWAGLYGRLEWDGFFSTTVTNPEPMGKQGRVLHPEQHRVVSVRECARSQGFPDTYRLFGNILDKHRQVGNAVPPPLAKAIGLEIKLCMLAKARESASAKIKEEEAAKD

SMILES	Activity [2]	also measured
CN1CC2ON=C(Cc3ccc([N+](=O)[O-])cc3)C2C1 (configuration not stated)	3.8%	IC50 [1]: 310 µM
CN1CC2ON=C(c3ccc([N+](=O)[O-])cc3)C2C1 (configuration not stated)	34.9%	–
CN(C)CC1CC(Cc2ccc([N+](=O)[O-])cc2)=NO1 (configuration not stated)	14.8%	IC50 [1]: 1600 µM
O=C(O)[C@H](Cc1c[nH]c2ccccc12)N1C(=O)c2ccccc2C1=O	inactive	–
Cc1ccc(S(=O)(=O)Oc2ccc(C3=NOC(CN(C)C)C3)cc2)cc1 (configuration not stated)	90.6%	–
COc1ccc(CC2=NOC3CN(C)CC23)cc1 (configuration not stated)	1.7%	IC50 [1]: 1130 µM
CN1CC2ON=C(c3ccccc3)C2C1 (configuration not stated)	inactive	–
CN1CC2ON=C(c3ccc(N)cc3)C2C1 (configuration not stated)	5.1%	IC50 [1]: 570 µM
Nc1ncnc2c1ncn2[C@@H]1O[C@H](CSCC[C@H](N)C(=O)O)[C@@H](O)[C@H]1O	0.5%	–
CN1CC2ON=C(c3ccc(O)cc3)C2C1 (configuration not stated)	inactive	–
CN1CC2ON=C(c3ccc(C(=O)O)cc3)C2C1 (configuration not stated)	inactive	–
CN1CC2ON=C(Cc3ccc(N)cc3)C2C1 (configuration not stated)	3.3%	–
CN1CC2ON=C(Cc3ccccc3)C2C1 (configuration not stated)	84%	–
O=[N+]([O-])c1ccc(C2=NC[C@H](CN3CCCC3)O2)cc1	–	growth inhibition (GI) (HCT-116 [7]): inactive; growth inhibition (GI) (HCT-116 [8]): inactive
CCN(CC)CCOC(=O)c1ccc(N)cc1	inactive	–
COc1ccc(CC2=NOC(CN(C)C)C2)cc1 (configuration not stated)	inactive	–
Cc1ccc(S(=O)(=O)Oc2ccc(C3=NOC4CN(C)CC34)cc2)cc1 (configuration not stated)	18.6%	–
COc1ccc(C2=NOC3CN(C)CC23)cc1 (configuration not stated)	95.6%	–

Continued, in another order:

Activity [2]	SMILES	also measured
23%	CN(C)CC1CC(c2ccc(C(=O)O)cc2)=NO1 (configuration not stated)	–
20.2%	CN(C)CC1CC(c2ccc(N)cc2)=NO1 (configuration not stated)	IC50 [1]: 270 µM
88%	CN(C)CC1CC(c2ccc(O)cc2)=NO1 (configuration not stated)	–
0.3%	CN(C)CC1CC(c2ccc([N+](=O)[O-])cc2)=NO1 (configuration not stated)	Ratio IC50 [3]: 10; IC50 [1]: 150 µM; inhibition [4]: Active; inhibition [5]: Active; GI50 (HCT-116 [6]): 360 µM
inactive	CN(C)CC1CC(c2ccccc2)=NO1 (configuration not stated)	–
17.1%	CN(C)CC1CC(Cc2ccccc2)=NO1 (configuration not stated)	–
28.3%	CN(C)CC1CC(Cc2ccc(N)cc2)=NO1 (configuration not stated)	–
3.3%	COc1ccc(C2=NOC(CN(C)C)C2)cc1 (configuration not stated)	–

— ChEMBL document CHEMBL1914404, “Synthesis and biochemical evaluation of δ(2)-isoxazoline derivatives as DNA methyltransferase 1 inhibitors” (J Med Chem, 2011)
